Experimental data from different studies.
Compare with care: the assays were run in different laboratories.

SMILES	cell line	effect on	action	method	time	IC50 [µM]
O=C(NCc1ccc(O)cc1)c1cn(Cc2ccc(F)cc2)c2ccc(Oc3ccccc3)cc2c1=O	MCF7	cell growth or viability	–	MTT	48 h	78.5
N.N.[Cl][Pt][Cl]	SW-620	cell growth or viability	–	MTT	72 h	6.7
N.N.[Cl][Pt][Cl]	MCF7	cell growth or viability	–	MTT	48 h	27.8
O=C(NCc1ccc(F)cc1)c1cn(Cc2ccc(C(F)(F)F)cc2)c2ccc(Oc3ccccc3)cc2c1=O	MCF7	cell growth or viability	–	MTT	24 h	8.32
CC(C)[C@H](NC(=O)[C@H](Cc1c[nH]c2ccccc12)NC(=O)[C@H](Cc1c[nH]cn1)NC(=O)[C@H](CCCNC(=N)N)NC(=O)[C@H](CCCNC(=N)N)NC(=O)[C@H](Cc1c[nH]c2ccccc12)NC(=O)[C@H](Cc1c[nH]c2ccccc12)NC(=O)[C@H](Cc1c[nH]cn1)NC(=O)[C@H](Cc1c[nH]c2ccccc12)NC(=O)[C@H](CCCNC(=N)N)NC(=O)[C@@H](N)CCCCN)C(=O)N[C@H](C(=O)N[C@@H](Cc1c[nH]c2ccccc12)C(N)=O)C(C)C	THP-1	cell growth or viability	–	MTT	–	103
CC[C@H](C)[C@H](NC(=O)[C@H](CCCCN)NC(=O)[C@H](CCCCN)NC(=O)[C@H](CC(C)C)NC(=O)[C@H](CCCCN)NC(=O)[C@H](CCCCN)NC(=O)[C@H](Cc1ccccc1)NC(=O)[C@H](Cc1ccccc1)NC(=O)[C@H](CCCNC(=N)N)NC(=O)[C@H](CCCNC(=N)N)NC(=O)[C@@H](NC(=O)[C@H](CCCCN)NC(=O)[C@H](CCCNC(=N)N)NC(=O)[C@@H](NC(=O)[C@@H](N)Cc1ccc(O)cc1)[C@@H](C)CC)[C@@H](C)CC)C(=O)N[C@@H](CC(C)C)C(=O)N[C@@H](CCCCN)C(=O)N[C@@H](CCCCN)C(N)=O	THP-1	cell growth or viability	–	resazurin	–	5.2
Cc1sc2c(c1C)C(c1ccc(Cl)cc1)=N[C@@H](CC(N)=O)c1nnc(C)n1-2	MP46	cell growth or viability	–	ATP luminescence	72 h	0.109
S=P1(c2ccccc2)CCCCC1	SW-620	cell growth or viability	–	MTT	72 h	> 100
O=C(NCc1ccccc1)c1cn(Cc2ccc(C(F)(F)F)cc2)c2ccc(Oc3ccccc3)cc2c1=O	MCF7	cell growth or viability	–	MTT	–	< 12
CC[C@@]1(O)C(=O)OCc2c1cc1n(c2=O)Cc2cc3ccccc3nc2-1	MP46	cell growth or viability	–	ATP luminescence	72 h	0.21
COc1ccc2c(c1OC)CN1CCc3cc4c(cc3[C@@H]1C2)OCO4	HepaRG	reactive oxygen species	inhibitor	–	16 h	2.69
O=C1CCP(=[Se])(c2ccccc2)CC1	SW-620	cell growth or viability	–	MTT	72 h	> 100
